Values after ≈ are worked out from the molar mass of the structure shown.
Columns and labels:
WI-38 VA13 = assay: Cytotoxicity against tumorigenic cell line WI-38 VA-13 subline 2RA (VA-13);no cytotoxicity against parental cell line WI-38; type: functional, cell-based; settings: Homo sapiens
Mus musculus [1] = assay: In vivo percent inhibitory effect on tumor growth after 11 days against mouse Lewis lung carcinoma xenograft model (LLC) at the dose of 20 mg/kg/shot; (Schedule day=1); type: functional; settings: 264 h, read-out: TGI
Procedure, shortened: (§1)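 Mouse Lewis lung carcinoma was inoculated subcutaneously into BDF1 female mice (n = 6) on day 0. Dosing was iv in 10% DMA/10% HCO60 (polyoxyethylene hydrogenated castor oil 60)/80% saline on the stated schedule. Tumor growth inhibition (%) was based on tumor volume at day 11, with significance by t test (p < 0.05).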

Mus musculus [2] = assay: In vivo percent inhibitory effect on tumor growth after 11 days against mouse Lewis lung carcinoma xenograft model (LLC) at the dose of 5 mg/kg/shot; (Schedule day=1,4,7); type: functional; settings: 264 h, read-out: TGI; procedure, shortened: as §1
Mus musculus [3] = assay: Half life time in plasma at a single iv dose of 10 mg/kg
Mus musculus [4] = assay: In vivo percent inhibitory effect on tumor growth after 11 days against mouse Lewis lung carcinoma xenograft model (LLC) at the dose of 40 mg/kg/shot; (Schedule day=1,4,7); type: functional; settings: 264 h, read-out: TGI; procedure, shortened: as §1
Mus musculus [5] = species: Mus musculus; assay: Half life time in plasma (concentration); type: functional, organism-based
Procedure, shortened: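 Plasma levels were measured in BDF1 female mice after iv administration at 10 mg/kg, with n = 2 and the mean concentration–time profile reported. The plasma half-life was derived from these profiles.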

| SMILES | EC50 (WI-38 VA13) | further results |
| --- | --- | --- |
| COCCOC(=O)Nc1nc2ccc(NC(=O)c3c(Cl)cccc3Cl)cc2s1 | 0.011 µg/mL (≈ 0.025 µM) | – |
| O=C(Nc1ccc2nc(NC(=O)C3CCCCC3)sc2c1)c1c(F)cccc1C(F)(F)F | 0.032 µg/mL (≈ 0.0687 µM) | – |
| O=C(O)CCC(=O)Nc1nc2ccc(NC(=O)c3c(Cl)cccc3Cl)cc2s1 | > 6.6 µg/mL | – |
| CCOC(=O)Nc1nc2ccc(NC(=O)c3c(Cl)cccc3Cl)cc2s1 | 0.0026 µg/mL (≈ 0.00634 µM) | – |
| N#Cc1ccc(C(=O)Nc2ccc3nc(NC(=O)C4CCCCC4)sc3c2)cc1 | 3.3 µg/mL (≈ 8.16 µM) | – |
| Cc1ccc(F)cc1S(=O)(=O)Nc1ccc2nc(NC(=O)C3CCCCC3)sc2c1 | 0.7 µg/mL (≈ 1.56 µM) | – |
| O=C(Nc1ccc2nc(NC(=O)C3CCCCC3)sc2c1)c1ccc(Cl)cc1Cl | > 4 µg/mL | – |
| Cn1nccc1C(=O)Nc1ccc2nc(NC(=O)C3CCCCC3)sc2c1 | 0.58 µg/mL (≈ 1.51 µM) | – |
| O=C(Nc1ccc2nc(NC(=O)C3CCCCC3)sc2c1)c1cccnc1Cl | 0.075 µg/mL (≈ 0.181 µM) | – |
| CC(=O)Nc1nc2ccc(NC(=O)c3c(Cl)cccc3Cl)cc2s1 | 0.6 µg/mL (≈ 1.58 µM) | – |
| O=C(Nc1nc2ccc(NC(=S)Nc3ccc4c(c3)OCCO4)cc2s1)C1CCCCC1 | 1.6 µg/mL (≈ 3.41 µM) | – |
| O=C(Nc1ccc2nc(NC(=O)C3CC3)sc2c1)c1c(Cl)cccc1Cl | 0.013 µg/mL (≈ 0.032 µM) | inhibition in vivo at 20 mg/kg (Mus musculus [1]): 68%; inhibition in vivo at 5 mg/kg (Mus musculus [2]): 63%; T1/2 (Mus musculus [3]): 3.29 h |
| CCOC(=O)Nc1nc2cc(NC(=O)c3c(Cl)cccc3Cl)ccc2s1 | 2.5 µg/mL (≈ 6.09 µM) | – |
| CCCCCNc1nc2ccc(NC(=O)c3c(Cl)cccc3Cl)cc2s1 | 0.27 µg/mL (≈ 0.661 µM) | – |
| Cc1nc(C)c(C(=O)Nc2ccc3nc(NC(=O)C4CCCCC4)sc3c2)s1 | 0.39 µg/mL (≈ 0.941 µM) | – |
| CCNC(=O)Nc1nc2ccc(NC(=O)c3c(Cl)cccc3Cl)cc2s1 | 0.032 µg/mL (≈ 0.0782 µM) | – |
| CC(C)NC(=O)Nc1nc2ccc(NC(=O)c3c(Cl)cccc3Cl)cc2s1 | 0.03 µg/mL (≈ 0.0709 µM) | – |
| CCCCCCNC(=O)Nc1nc2ccc(NC(=O)c3c(Cl)cccc3Cl)cc2s1 | 0.29 µg/mL (≈ 0.623 µM) | – |
| O=C(Nc1nc2ccc(NC(=O)c3c(Cl)cccc3Cl)cc2s1)Oc1ccccc1 | 1.1 µg/mL (≈ 2.4 µM) | – |
| Cc1cc(C(=O)Nc2ccc3nc(NC(=O)C4CCCCC4)sc3c2)n(C)n1 | 0.12 µg/mL (≈ 0.302 µM) | – |
| C=CCOC(=O)Nc1ccc2nc(NC(=O)C3CCCCC3)sc2c1 | 0.58 µg/mL (≈ 1.61 µM) | – |

| SMILES | EC50 (WI-38 VA13) | further results |
| --- | --- | --- |
| O=C(Nc1ccc2nc(NC(=O)C3CCCCC3)sc2c1)c1cccc(F)c1 | 0.64 µg/mL (≈ 1.61 µM) | – |
| NCCC(=O)Nc1nc2ccc(NC(=O)c3c(Cl)cccc3Cl)cc2s1 | 5.3 µg/mL (≈ 12.9 µM) | – |
| CCCCCCCC(=O)Nc1nc2ccc(NC(=O)c3c(Cl)cccc3Cl)cc2s1 | 0.18 µg/mL (≈ 0.388 µM) | – |
| CC(C)OC(=O)Nc1nc2ccc(NC(=O)c3c(Cl)cccc3Cl)cc2s1 | 0.0026 µg/mL (≈ 0.00613 µM) | – |
| CC(C)CC(=O)Nc1nc2ccc(NC(=O)c3c(Cl)cccc3Cl)cc2s1 | 0.012 µg/mL (≈ 0.0284 µM) | – |
| COc1cccc(Nc2nc3ccc(NC(=O)c4c(Cl)cccc4Cl)cc3s2)c1 | > 7.2 µg/mL | – |
| O=C(Nc1ccc2nc(NC(=O)C3CCCCC3)sc2c1)c1c(Cl)cccc1Cl | 0.015 µg/mL (≈ 0.0335 µM) | inhibition in vivo at 40 mg/kg (Mus musculus [4]): 35%; T1/2 (Mus musculus [5]): 1.1 h |
| Cc1ccccc1C(=O)Nc1ccc2nc(NC(=O)C3CCCCC3)sc2c1 | 0.085 µg/mL (≈ 0.216 µM) | – |
| O=C(NCc1ccccc1)Nc1nc2ccc(NC(=O)c3c(Cl)cccc3Cl)cc2s1 | 0.15 µg/mL (≈ 0.318 µM) | – |
| COc1ccccc1Nc1nc2ccc(NC(=O)c3c(Cl)cccc3Cl)cc2s1 | > 7.2 µg/mL | – |
| O=C(Nc1ccc2nc(NCC3CCCCC3)sc2c1)c1c(Cl)cccc1Cl | 4.3 µg/mL (≈ 9.9 µM) | – |
| Cc1cccc(C)c1NC(=O)Nc1ccc2nc(NC(=O)C3CCCCC3)sc2c1 | 0.56 µg/mL (≈ 1.33 µM) | – |
| CC(C)(C)OC(=O)Nc1nc2ccc(NC(=O)c3c(Cl)cccc3Cl)cc2s1 | 0.027 µg/mL (≈ 0.0616 µM) | – |
| CC(C)COC(=O)Nc1nc2ccc(NC(=O)c3c(Cl)cccc3Cl)cc2s1 | 0.0035 µg/mL (≈ 0.00798 µM) | – |
| CCCCNC(=O)Nc1nc2ccc(NC(=O)c3c(Cl)cccc3Cl)cc2s1 | 0.028 µg/mL (≈ 0.064 µM) | – |
| Cn1ncc([N+](=O)[O-])c1C(=O)Nc1ccc2nc(NC(=O)C3CCCCC3)sc2c1 | 0.026 µg/mL (≈ 0.0607 µM) | inhibition in vivo at 40 mg/kg (Mus musculus [4]): 15% |
| Cc1cc(C(=O)Nc2ccc3nc(NC(=O)C4CCCCC4)sc3c2)c(C)n1C | > 6.2 µg/mL | – |
| Cc1[nH][n+](C)c(C)c1C(=O)Nc1ccc2nc(NC(=O)C3CCCCC3)sc2c1 | 0.012 µg/mL | – |
| CCC(C)(C)C(=O)Nc1ccc2nc(NC(=O)C3CCCCC3)sc2c1 | 1 µg/mL (≈ 2.68 µM) | – |
| O=C(Nc1ccc2nc(NC(=O)C3CCCCC3)sc2c1)c1ccccc1F | 0.14 µg/mL (≈ 0.352 µM) | – |
| O=C(Nc1ccc2nc(NC(=O)C3CCCCC3)sc2c1)c1ccccc1C(F)(F)F | 0.024 µg/mL (≈ 0.0536 µM) | – |

| SMILES | EC50 (WI-38 VA13) | further results |
| --- | --- | --- |
| O=C(Nc1nc2ccc(NC(=O)C3CCCO3)cc2s1)C1CCCCC1 (stereo not drawn) | 1.3 µg/mL (≈ 3.48 µM) | – |
| O=C(NCCc1ccccc1)Nc1ccc2nc(NC(=O)C3CCCCC3)sc2c1 | 0.7 µg/mL (≈ 1.66 µM) | – |
| COC(=O)Nc1nc2ccc(NC(=O)c3c(Cl)cccc3Cl)cc2s1 | 0.0095 µg/mL (≈ 0.024 µM) | – |
| CCCC(=O)Nc1nc2ccc(NC(=O)c3c(Cl)cccc3Cl)cc2s1 | 0.01 µg/mL (≈ 0.0245 µM) | – |
| CC(C)COC(=O)Nc1ccc2nc(NC(=O)C3CCCCC3)sc2c1 | 0.72 µg/mL (≈ 1.92 µM) | – |
| O=C(Nc1ccc2nc(NC(=O)C3CCCCC3)sc2c1)c1cccc(Oc2ccccc2)c1 | > 4 µg/mL | – |
| CCCCOc1ccc(S(=O)(=O)Nc2ccc3nc(NC(=O)C4CCCCC4)sc3c2)cc1 | 0.75 µg/mL (≈ 1.54 µM) | – |
| N#Cc1cccc(C(=O)Nc2ccc3nc(NC(=O)C4CCCCC4)sc3c2)c1 | 0.52 µg/mL (≈ 1.29 µM) | – |
| O=C(Nc1ccc2nc(NC(=O)C3CCC3)sc2c1)c1c(Cl)cccc1Cl | 0.013 µg/mL (≈ 0.0309 µM) | – |
| O=C(Nc1ccc2nc(NC(=O)C3CCCCC3)sc2c1)c1ccccc1Oc1ccccc1 | 0.1 µg/mL (≈ 0.212 µM) | – |
| Cc1coc(C)c1C(=O)Nc1ccc2nc(NC(=O)C3CCCCC3)sc2c1 | 2.7 µg/mL (≈ 6.79 µM) | – |
| CCCC(C)C(=O)Nc1ccc2nc(NC(=O)C3CCCCC3)sc2c1 (stereo not drawn) | 0.14 µg/mL (≈ 0.375 µM) | – |
| Cc1ccc(C(=O)Nc2ccc3nc(NC(=O)C4CCCCC4)sc3c2)cc1 | 5.1 µg/mL (≈ 13 µM) | – |
| O=C(Nc1ccc2nc(NC(=O)C3CCCCC3)sc2c1)c1ccccc1Cl | 0.025 µg/mL (≈ 0.0604 µM) | – |
| CC(=O)Nc1ccc2nc(NC(=O)C3CCCCC3)sc2c1 | 2.7 µg/mL (≈ 8.51 µM) | – |
| O=C(Nc1nc2ccc(N/C(S)=N/c3ccccc3OC(F)(F)F)cc2s1)C1CCCCC1 | 2.3 µg/mL (≈ 4.65 µM) | – |
| COc1ccc(C(=O)Nc2ccc3nc(NC(=O)C4CCCCC4)sc3c2)cc1 | 4.9 µg/mL (≈ 12 µM) | – |
| CCCOC(=O)Nc1nc2ccc(NC(=O)c3c(Cl)cccc3Cl)cc2s1 | 0.0025 µg/mL (≈ 0.00589 µM) | – |
| COc1ccc(Nc2nc3ccc(NC(=O)c4c(Cl)cccc4Cl)cc3s2)cc1 | 0.87 µg/mL (≈ 1.96 µM) | – |
| O=C(Nc1ccc2nc(NC(=O)C3CCCCC3)sc2c1)c1ccc(Br)cc1 | > 4 µg/mL | – |

From ChEMBL document CHEMBL1139576, “Synthesis and biological evaluation of benzothiazole derivatives as potent antitumor agents” (Bioorg Med Chem Lett, 2005)
